Measurements taken from PMC6467790 (Journal of medicinal chemistry, 2018).
Entries after “also recorded” stand apart in the source; their conditions may differ.

Columns and labels:
K562 cells = settings: 10 nM; cited from earlier work
MCF7 cells [1] = experiment: Western blot of histone methylation levels in MCF7 cells; format: cell-based, human
Outline: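 MCF7 cells were treated with test compound at the indicated concentrations, or 0.1% DMSO, for 30 or 48 h. Total cell lysates were analysed by Western blot with histone methylation antibodies.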

KDM5B [2] = settings: cited from earlier work
MCF7 cells [3] = experiment: Real-time RT-PCR of KDM5 target genes in MCF7 cells; format: cell-based, human; settings: MCF7, 1 μM for 2 days
BT474 cells [4] = experiment: Cellular H3K4me3 level in BT474 cells; format: cell-based, human
KDM5B [5] = experiment: AlphaLISA demethylase assay, KDM5B; format: biochemical, human; settings: AlphaLISA IC50 values; recombinant catalytic domains, same enzyme concentration
KDM5A catalytic domain = experiment: Isothermal titration calorimetry, binding to KDM5A catalytic domain; design: species or system human; settings: ITC
Outline: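 Binding was measured by isothermal titration calorimetry with the KDM5A(1−588)ΔAP catalytic-domain construct (internal ARID and PHD1 deleted). KD was the read-out.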

KDM4A = target: T1, KDM4A (Homo sapiens, UniProt O75164); experiment: AlphaLISA demethylase assay, KDM4A; format: biochemical
T1 sequence (O75164 1-359 limits assumed): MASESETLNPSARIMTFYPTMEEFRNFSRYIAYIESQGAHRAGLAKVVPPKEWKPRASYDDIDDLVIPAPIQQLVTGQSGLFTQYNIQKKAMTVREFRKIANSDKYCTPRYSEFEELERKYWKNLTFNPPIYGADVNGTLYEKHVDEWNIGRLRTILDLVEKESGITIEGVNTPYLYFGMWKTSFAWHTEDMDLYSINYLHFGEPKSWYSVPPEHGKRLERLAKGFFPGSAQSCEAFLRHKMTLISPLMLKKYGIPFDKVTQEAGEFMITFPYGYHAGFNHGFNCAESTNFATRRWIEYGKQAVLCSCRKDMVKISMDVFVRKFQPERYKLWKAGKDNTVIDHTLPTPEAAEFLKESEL

PAMPA permeability assay = format: in vitro ADME; settings: pH 7.4
KDM5A(1−739)ΔAP = target: T2, KDM5A(1−739)ΔAP (Homo sapiens, UniProt P29375, DEL88-347); experiment: Promega Succinate-Glo demethylase assay; format: biochemical; settings: for reversibility of inhibition after buffer exchange / dialysis: [E] = 5 μM, initial [I] = 100 μM, four times of buffer exchange; for dependence of inhibition of KDM5A on αKG concentration: three αKG concentrations (10, 100, 1000 μM), 20 min preincubation; for effect of preincubation with KDM5A on inhibition potency: with or without incubation for 20 min
T2 sequence (P29375 with tags, fused parts or gaps DEL88-347 limits assumed): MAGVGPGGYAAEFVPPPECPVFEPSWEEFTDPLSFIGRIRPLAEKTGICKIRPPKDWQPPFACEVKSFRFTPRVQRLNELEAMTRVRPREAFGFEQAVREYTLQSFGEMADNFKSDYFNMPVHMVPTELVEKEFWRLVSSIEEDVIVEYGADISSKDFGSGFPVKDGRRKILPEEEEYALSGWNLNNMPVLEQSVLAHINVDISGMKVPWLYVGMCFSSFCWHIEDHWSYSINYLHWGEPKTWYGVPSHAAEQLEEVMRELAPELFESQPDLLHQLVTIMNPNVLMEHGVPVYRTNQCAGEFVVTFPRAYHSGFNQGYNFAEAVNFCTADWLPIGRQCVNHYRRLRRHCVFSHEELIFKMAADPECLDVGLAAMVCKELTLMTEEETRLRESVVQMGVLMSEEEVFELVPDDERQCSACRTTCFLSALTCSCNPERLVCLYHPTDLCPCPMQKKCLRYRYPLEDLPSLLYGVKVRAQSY
Outline: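 Succinate-Glo assay: KDM5A(1−739)ΔAP (0.8 μM) was preincubated 20 min with 2-fold serial dilutions of test compound. Reactions were started with αKG (10, 100 or 1000 μM) plus H3(1−24)K4me3 peptide (60 μM), in 10 μM (NH4)2Fe(SO4)2, 100 μM ascorbate, 50 mM HEPES pH 8.0 and 5% DMSO. They ran 10 min at ambient temperature (n = 3), then succinate detection reagents were added. IC50 came from a four-parameter fit.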

MCF7 = experiment: Bright-field microscopy of live cells, MCF7; format: cell-based, human; settings: MCF7, 24 h; N73: between 5 and 10 μM
HEK293T = experiment: Bright-field microscopy of live cells, HEK293T; format: cell-based, human; settings: 24 h, N73: between 5 and 10 μM
KDM5A = experiment: ESI mass spectrometry of KDM5A with inhibitors; format: binding, human; settings: KDM5A 50 μM, inhibitor 0.5 mM, 30 min, ambient temperature
MDA-MB-231 = experiment: Bright-field microscopy of live cells, MDA-MB-231; format: cell-based, human; settings: MDA-MB-231, 24 h; N73: between 5 and 10 μM
BT474 cells [6] = experiment: IncuCyte live cell proliferation, BT474; format: cell-based, human
Outline: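 BT474 cells were treated with test compound. Growth was followed by live-cell imaging every 4 h over 300 h, with percent confluence as the read-out.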

BT474 cells [7] = experiment: Cellular extract experiment, BT474 cells; format: in vitro ADME, human
[8] = Stability in culture media; format: in vitro ADME; settings: after 24 h

CN(C)C/C=C/C(=O)Nc1cc2c(Nc3ccc(F)c(Cl)c3)ncnc2cc1O[C@H]1CCOC1 [Afatinib]
cytotoxicity for EGFR expressing K562 cells (K562 cells): complete cytotoxicity

CCOC(=O)CCNc1cc(N2CCc3ccccc3CC2)nc(-c2ccccn2)n1 [GSK-J4]
overall levels of H3K4me3 or H3K27me3 (MCF7 cells [1]; MCF7, same conditions tested): influences little of the overall levels of H3K4me3 or H3K27me3

CCOC(=O)c1ccnc(CNCC(=O)N(CC)CCN(C)C)c1 [KDM5-C70]
selectivity for the KDM5 family over KDM4A (KDM5B [2]): 10 ×
cellular H3K4me3 levels (MCF7 cells [1]; MCF7, 1 μM): increase in cellular H3K4me3 levels
increase of expression of STING, MT1F, and MT1H (MCF7 cells [3]): up to 6 fold
cellular H3K4me3 levels (BT474 cells [4]; BT474, 1 μM): increase in cellular H3K4me3 levels

CN1CCCC1CCOC(c1cc2nccc(C(=O)O)c2s1)c1ccccc1Cl (stereo not drawn) [N49, 2-((2-Chlorophenyl)(2-(1-methylpyrrolidin-2-yl)-ethoxy)methyl)thieno[3,2-b]pyridine-7-carboxylic Acid]
selectivity for KDM5B over KDM4A (KDM5B [5]): 7−8 fold
difference in binding affinity (KD) to KDM5A between N46 and N49 (KDM5A catalytic domain): approximately 2 fold

Nc1cccc(C(OCCN2CCCCC2)c2cc3nccc(C(=O)O)c3s2)c1 (stereo not drawn) [N70, 2-((3-aminophenyl)(2-(piperidin-1-yl)ethoxy)-methyl)thieno[3,2-b]pyridine-7-carboxylic acid]
inhibition constants against KDM4A, N70 compared with N71 (KDM4A): about the same
Papp at 30 min, 0.05 mM (PAMPA permeability assay): 100 to 1000 nm/s
selectivity for KDM5B over KDM4A (KDM5B [5]): 7−8 fold
reversibility of inhibition after buffer exchange / dialysis (KDM5A(1−739)ΔAP): could be reversed after dialysis; also recorded: removes the noncovalent modifying N70 from solution; also recorded: enzyme activity could be restored after buffer exchange
dependence of inhibition of KDM5A on αKG concentration (KDM5A(1−739)ΔAP): αKG-competitive inhibition; also recorded: dependent on αKG concentration
effect of preincubation with KDM5A on inhibition potency (KDM5A(1−739)ΔAP): insensitive

CN(C)C/C=C/C(=O)Nc1cccc(C(OCCN2CCCCC2)c2cc3nccc(C(=O)O)c3s2)c1 (stereo not drawn) [N71, (E)-2-((3-(4-(Dimethylamino)but-2-enamido)-phenyl)(2-(piperidin-1-yl)ethoxy)methyl)thieno[3,2-b]pyridine-7-carboxylic Acid]
inhibition constants against KDM4A, N70 compared with N71 (KDM4A): about the same
cell killing / effect on cell growth (MCF7): no effect on cell growth
cell killing / effect on cell growth (HEK293T): no effect on cell growth
covalent modification of KDM5A enzyme by mass spectrometry (KDM5A): covalently modified KDM5A enzyme completely
dependence of inhibition of KDM5A on enzyme concentration (KDM5A(1−739)ΔAP): dependent on enzyme concentration
kinact/KI (KDM5A(1−739)ΔAP): ~8000 M⁻¹ s⁻¹
IC50 value lower than that of N70 (KDM5A(1−739)ΔAP; 100 μM αKG concentration): ~ 50 fold
reversibility of inhibition after buffer exchange / dialysis (KDM5A(1−739)ΔAP): persisted even after dialysis; also recorded: does not perturb N71 complex with KDM5A; also recorded: no effect on the inhibition
dependence of inhibition of KDM5A on αKG concentration (KDM5A(1−739)ΔAP): no significant change to IC50 values with variation in αKG concentration; also recorded: did not appear to be sensitive to the αKG concentration
effect of preincubation with KDM5A on inhibition potency (KDM5A(1−739)ΔAP): increased inhibition potency
cell killing / effect on cell growth (MDA-MB-231): no effect on cell growth

CC(C)OC(=O)c1ccnc2cc(C(OCCN3CCCCC3)c3cccc(NC(=O)/C=C/CN(C)C)c3)sc12 (stereo not drawn) [N73, Isopropyl (E)-2-((3-(4-(Dimethylamino)but-2-enamido)phenyl)(2-(piperidin-1-yl)ethoxy)methyl)thieno[3,2-b]-pyridine-7-carboxylate]
cell growth (percent confluence) (BT474 cells [6]; BT474, low doses, period of >12 days): do not affect cell growth
Papp at 30 min, 0.05 mM (PAMPA permeability assay): 100 to 1000 nm/s
intracellular esterase-mediated conversion of ester N73 to acid N71 (BT474 cells [7]; 24 h): appeared to be inefficient
cell extract level of ester N73 relative to acid N71 (BT474 cells [7]; incubated 24 h, lysed): 100 fold
cell killing / effect on cell growth (MCF7): noteworthy difference in cell killing
cell killing / effect on cell growth (HEK293T): noteworthy difference in cell killing
remained unchanged in culture media [8]: Approximately 80%
cellular H3K4me3 methylation levels (BT474 cells [4]; BT474, doses up to 5 μM, 48 h, immunocytochemistry): does not increase H3K4me3 level; also recorded: no impact on cellular H3K4me3 methylation levels
cell killing / effect on cell growth (MDA-MB-231): noteworthy difference in cell killing

CC(C)OC(=O)c1ccnc2cc(C(OCCN3CCCCC3)c3cccc(N)c3)sc12 (stereo not drawn) [SI-5, Isopropyl 2-((3-Aminophenyl)(2-(piperidin-1-yl)-ethoxy)methyl)thieno[3,2-b]pyridine-7-carboxylate]
growth inhibition (percent confluence) (BT474 cells [6]; BT474, highest concentration tested 28 μM): some growth inhibition at the highest concentration tested
Papp at 30 min, 0.05 mM (PAMPA permeability assay): > 1000 nm/s
